Data reported in ChEMBL document CHEMBL1649247, “Fluoroquinolone resistance in Mycobacterium tuberculosis and mutations in gyrA and gyrB” (2009).
In brackets after ≈: the same amount, converted by molar mass. Activity calls are given as the source filed them. The rule behind the calls is not given here.

Assays:
[1] = system: Mycobacterium tuberculosis; experiment: Antimycobacterial activity against Mycobacterium tuberculosis 08-0762 by resazurin microtiter assay; assay type: functional
Summary of the method: (§1)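 Isolates taken from fresh Löwenstein-Jensen subcultures grown at 37°C for at most 4 weeks. Drug stocks 1 mg/ml in 0.1 N NaOH, filter sterilized, stored at −20°C less than 2 months. MIC read by resazurin microtiter assay following a previously described protocol.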

[2] = system: Mycobacterium tuberculosis; experiment: Antimycobacterial activity against Mycobacterium tuberculosis 08-0764 by resazurin microtiter assay; assay type: functional; summary of the method: as §1
[3] = system: Mycobacterium tuberculosis; experiment: Antimycobacterial activity against Mycobacterium tuberculosis 08-0774 by resazurin microtiter assay; assay type: functional; summary of the method: as §1
[4] = system: Mycobacterium tuberculosis; experiment: Antimycobacterial activity against Mycobacterium tuberculosis 08-0781 by resazurin microtiter assay; assay type: functional; summary of the method: as §1
[5] = system: Mycobacterium tuberculosis; experiment: Antimycobacterial activity against Mycobacterium tuberculosis 08-0782 by resazurin microtiter assay; assay type: functional; summary of the method: as §1
[6] = system: Mycobacterium tuberculosis; experiment: Antimycobacterial activity against Mycobacterium tuberculosis 08-0789 by resazurin microtiter assay; assay type: functional; summary of the method: as §1
[7] = system: Mycobacterium tuberculosis; experiment: Antimycobacterial activity against Mycobacterium tuberculosis 08-0762 assessed as microbial susceptibility by agar proportion method; assay type: functional, organism-based
Summary of the method: (§2)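 Clinical isolates freshly subcultured on Löwenstein-Jensen medium, held at 37°C no longer than 4 weeks. Fluoroquinolone stocks 1 mg/ml in 0.1 N NaOH, filter sterilized, kept at −20°C under 2 months. Standard proportion method on 7H11 agar; breakpoints 2 mg/liter ofloxacin, 0.5 mg/liter moxifloxacin and gatifloxacin; scored susceptible or resistant.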

[8] = system: Mycobacterium tuberculosis; experiment: Antimycobacterial activity against Mycobacterium tuberculosis 08-0764 assessed as microbial susceptibility by agar proportion method; assay type: functional, organism-based; summary of the method: as §2
[9] = system: Mycobacterium tuberculosis; experiment: Antimycobacterial activity against Mycobacterium tuberculosis 08-0774 assessed as microbial susceptibility by agar proportion method; assay type: functional, organism-based; summary of the method: as §2
[10] = system: Mycobacterium tuberculosis; experiment: Antimycobacterial activity against Mycobacterium tuberculosis 08-0781 assessed as microbial susceptibility by agar proportion method; assay type: functional, organism-based; summary of the method: as §2
[11] = system: Mycobacterium tuberculosis; experiment: Antimycobacterial activity against Mycobacterium tuberculosis 08-0782 assessed as microbial susceptibility by agar proportion method; assay type: functional, organism-based; summary of the method: as §2
[12] = system: Mycobacterium tuberculosis; experiment: Antimycobacterial activity against Mycobacterium tuberculosis 08-0789 assessed as microbial susceptibility by agar proportion method; assay type: functional, organism-based; summary of the method: as §2

Row | SMILES | MIC [1] | MIC [2] | MIC [3] | MIC [4] | MIC [5] | MIC [6] | Activity [7] | Activity [8] | Activity [9] | Activity [10] | Activity [11] | Activity [12]
1 | COc1c(N2C[C@@H]3CCCN[C@@H]3C2)c(F)cc2c(=O)c(C(=O)O)cn(C3CC3)c12 [MOXIFLOXACIN] | ≤ 0.125 µg/mL | ≤ 0.125 µg/mL | ≤ 0.125 µg/mL | ≤ 0.125 µg/mL | ≤ 0.125 µg/mL | ≤ 0.125 µg/mL | Active | Active | Active | Active | Active | Active
2 | COc1c(N2CCNC(C)C2)c(F)cc2c(=O)c(C(=O)O)cn(C3CC3)c12 (stereo unspecified) [GATIFLOXACIN] | ≤ 0.062 µg/mL | ≤ 0.062 µg/mL | ≤ 0.062 µg/mL | ≤ 0.062 µg/mL | 0.125 µg/mL (≈ 0.333 µM) | ≤ 0.062 µg/mL | Active | Active | Active | Active | Active | Active
3 | CC1COc2c(N3CCN(C)CC3)c(F)cc3c(=O)c(C(=O)O)cn1c23 (stereo unspecified) [OFLOXACIN] | 0.5 µg/mL (≈ 1.38 µM) | 0.5 µg/mL (≈ 1.38 µM) | ≤ 0.25 µg/mL | ≤ 0.25 µg/mL | 0.5 µg/mL (≈ 1.38 µM) | 0.5 µg/mL (≈ 1.38 µM) | Active | Active | Active | Active | Active | Active
